{"source": "ChEMBL document CHEMBL1125577", "about": "“Determination of dissociation constants of high affinity (pM) human renin inhibitors: application to analogues of ditekiren (U-71,038)” (J Med Chem, 1991)", "key": {"[1]": {"assay": "The dissociation constant determined by fluorescence displacement assay", "method_in_brief": "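Unlabeled inhibitor (6.6 and 13 nM) then added for 2.5 h more, with fluorescence read before and after each addition. Kd fitted from predicted binding curves or numerical solution, as the mean of three duplicate determinations.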"}, "Renin [2]": {"target": "T1, Renin (Homo sapiens, UniProt P00797)", "T1 sequence (P00797 whole entry)": "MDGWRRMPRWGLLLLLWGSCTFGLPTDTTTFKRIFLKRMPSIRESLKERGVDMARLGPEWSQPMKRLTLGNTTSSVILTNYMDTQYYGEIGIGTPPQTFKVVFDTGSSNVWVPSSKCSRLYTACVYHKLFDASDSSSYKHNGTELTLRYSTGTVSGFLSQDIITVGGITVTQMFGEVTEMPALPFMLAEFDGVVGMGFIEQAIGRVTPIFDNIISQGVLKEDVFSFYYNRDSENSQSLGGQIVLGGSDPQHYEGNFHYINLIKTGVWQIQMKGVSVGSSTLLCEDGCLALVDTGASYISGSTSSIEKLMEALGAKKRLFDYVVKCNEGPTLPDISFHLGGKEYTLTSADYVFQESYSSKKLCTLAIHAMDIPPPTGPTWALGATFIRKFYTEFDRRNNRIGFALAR", "assay": "In vitro inhibition of human renin by radio-immuno assay of angiotensin I (ANG I)"}, "Renin [3]": {"target": "T1, Renin", "assay": "In vitro inhibition constants using recombinant human renin assay"}}, "note": "Numbered stars: 1 amine (or outer) side, 2 acyl side, 3 side chain; on linkers, the order of the positions; unused ones are H or OH. Square brackets hold non-standard residues; d marks the D form. Peptide text beside a SMILES is read from it. * marks the point of attachment. ξ: configuration not given here. X1 = CC(C)C[C@H](N[*:1])[C@@H](O)C[C@H](C(=O)[*:2])C(C)C; X2 = OC[C@H]1O[C@@H](O)[C@H](N*)[C@H](O)[C@@H]1O; NH(2-picolyl-N-oxide) = [O-][n+]1ccccc1CN*; NMeH = CN[C@@H](Cc1c[nH]cn1)C(=O)O; NHCH2(2-pyridyl) = c1ccc(CN*)nc1; Ile(3ξ) = CCC(C)[C@H](N)C(=O)O; NHC(CH2OH)3 = OCC(CO)(CO)N*; Boc = CC(C)(C)OC(=O)*; CO = O=C([*:1])[*:2]"}
{"smiles": "CC[C@H](C)[C@H](NC(=O)[C@@H](C[C@H](O)[C@H](CC(C)C)NC(=O)[C@H](Cc1c[nH]cn1)N(C)C(=O)[C@H](Cc1ccccc1)NC(=O)[C@@H]1CCCN1C(=O)OC(C)(C)C)C(C)C)C(=O)NCc1ccccn1", "note": "[DITEKIREN]", "values": [{"measurement": "Kd", "setting": "[1]", "value": 0.04, "unit": "nM"}, {"measurement": "IC50", "setting": "Renin [2]", "value": 0.26, "unit": "nM"}, {"measurement": "Ki", "setting": "Renin [3]", "value": 0.04, "unit": "nM"}]}
{"smiles": "CC[C@H](C)[C@H](NC(=O)[C@@H](C[C@H](O)[C@H](CC(C)C)NC(=O)[C@H](Cc1cnc[nH]1)N(C)C(=O)[C@H](Cc1ccccc1)NC(=O)[C@@H]1CCCN1C(=O)NC(CO)(CO)CO)C(C)C)C(=O)NCc1ccccn1", "note": "({NHC(CH2OH)3-CO}-PF[NMeH][X1]I-{NHCH2(2-pyridyl)})", "values": [{"measurement": "IC50", "setting": "Renin [2]", "value": 0.33, "unit": "nM"}]}
{"smiles": "CC[C@H](C)[C@H](NC(=O)[C@@H](C[C@H](O)[C@H](CC(C)C)NC(=O)[C@H](Cc1c[nH]cn1)N(C)C(=O)[C@H](Cc1ccccc1)NC(=O)[C@@H]1CCCN1C(=O)OC(C)(C)C)C(C)C)C(=O)NC(CO)(CO)CO", "note": "(Boc-PF[NMeH][X1]I-{NHC(CH2OH)3})", "values": [{"measurement": "Kd", "setting": "[1]", "value": 0.044, "unit": "nM"}, {"measurement": "IC50", "setting": "Renin [2]", "value": 0.26, "unit": "nM"}]}
{"smiles": "CC[C@H](C)[C@H](NC(=O)[C@@H](C[C@H](O)[C@H](CC(C)C)NC(=O)[C@H](Cc1c[nH]cn1)N(C)C(=O)[C@H](Cc1ccccc1)NC(=O)[C@@H]1CCCN1C(=O)NC(CO)(CO)CO)C(C)C)C(=O)NCc1ccccn1", "note": "({NHC(CH2OH)3-CO}-PF[NMeH][X1]I-{NHCH2(2-pyridyl)})", "values": [{"measurement": "Kd", "setting": "[1]", "value": 0.111, "unit": "nM"}]}
{"smiles": "CC[C@H](C)[C@H](NC(=O)[C@@H](C[C@H](O)[C@H](CC(C)C)NC(=O)[C@H](Cc1c[nH]cn1)N(C)C(=O)[C@H](Cc1ccccc1)NC(=O)[C@@H]1CCCN1C(=O)N[C@@H]1[C@H](O)[C@H](O)[C@@H](CO)O[C@H]1O)C(C)C)C(=O)NCc1cccc[n+]1[O-]", "note": "({X2-CO}-PF[NMeH][X1]I-{NH(2-picolyl-N-oxide)})", "values": [{"measurement": "Kd", "setting": "[1]", "value": 0.434, "unit": "nM"}, {"measurement": "IC50", "setting": "Renin [2]", "value": 1.1, "unit": "nM"}]}
{"smiles": "CC[C@H](C)[C@H](NC(=O)[C@@H](C[C@H](O)[C@H](CC(C)C)NC(=O)[C@H](Cc1cnc[nH]1)N(C)C(=O)[C@H](Cc1ccccc1)NC(=O)[C@@H]1CCCN1C(=O)OC(C)(C)C)C(C)C)C(=O)NCc1cccc[n+]1[O-]", "note": "(Boc-PF[NMeH][X1]I-{NH(2-picolyl-N-oxide)})", "values": [{"measurement": "IC50", "setting": "Renin [2]", "value": 0.33, "unit": "nM"}]}
{"smiles": "CC[C@H](C)[C@H](NC(=O)[C@@H](C[C@H](O)[C@H](CC(C)C)NC(=O)[C@H](Cc1c[nH]cn1)N(C)C(=O)[C@H](Cc1ccccc1)NC(=O)[C@@H]1CCCN1C(=O)OC(C)(C)C)C(C)C)C(=O)NCc1cccc[n+]1[O-]", "note": "(Boc-PF[NMeH][X1]I-{NH(2-picolyl-N-oxide)})", "values": [{"measurement": "Kd", "setting": "[1]", "value": 0.131, "unit": "nM"}]}
{"smiles": "CCC(C)[C@H](NC(=O)[C@@H](C[C@H](O)[C@H](CC(C)C)NC(=O)[C@H](Cc1cnc[nH]1)N(C)C(=O)[C@H](Cc1ccccc1)NC(=O)[C@@H]1CCCN1C(=O)NC(CO)(CO)CO)C(C)C)C(=O)NCc1cccc[n+]1[O-]", "note": "(some centres not stated) ({NHC(CH2OH)3-CO}-PF[NMeH][X1][Ile(3ξ)]-{NH(2-picolyl-N-oxide)})", "values": [{"measurement": "IC50", "setting": "Renin [2]", "value": 0.58, "unit": "nM"}, {"measurement": "Ki", "setting": "Renin [3]", "value": 0.051, "unit": "nM"}]}
{"smiles": "CCC(C)[C@H](NC(=O)[C@@H](C[C@H](O)[C@H](CC(C)C)NC(=O)[C@H](Cc1c[nH]cn1)N(C)C(=O)[C@H](Cc1ccccc1)NC(=O)[C@@H]1CCCN1C(=O)NC(CO)(CO)CO)C(C)C)C(=O)NCc1cccc[n+]1[O-]", "note": "(some centres not stated) ({NHC(CH2OH)3-CO}-PF[NMeH][X1][Ile(3ξ)]-{NH(2-picolyl-N-oxide)})", "values": [{"measurement": "Kd", "setting": "[1]", "value": 0.033, "unit": "nM"}]}
{"smiles": "CC[C@H](C)[C@H](NC(=O)[C@@H](C[C@H](O)[C@H](CC(C)C)NC(=O)[C@H](Cc1c[nH]cn1)NC(=O)[C@@H](Cc1ccccc1)NS(=O)(=O)c1cccc2c(N(C)C)cccc12)C(C)C)C(=O)NCc1ccccn1", "values": [{"measurement": "Kd", "setting": "[1]", "value": 0.066, "unit": "nM"}, {"measurement": "IC50", "setting": "Renin [2]", "value": 0.24, "unit": "nM"}, {"measurement": "Ki", "setting": "Renin [3]", "value": 0.043, "unit": "nM"}]}
